Source: PubChem (several laboratories)
Hits are enriched below; roughly 3.9% of the tested compounds scored in any of these assays.
STAT3 activator = activators of IL-6 induced STAT3 signaling; activation (% of control), % at 5.6 µM; 190,000 tested, 0.91% active; U3A cells, IL-6 STAT3-luciferase reporter, luminescence; 100% = signal with IL-6 EC80 alone;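 active = activation above the screen-wide mean of compound activation plus 3 SD, cut at about 130% in these data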;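 also: 0% = background luminescence of wells with medium and substrate only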
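System – human U3A cells carrying STAT3-luciferase construct · Probe or stimulus – Interleukin-6, 33 ng/mL · Schedule – compound 1 h, then IL-6 6 h at 37 °C · Signal – luminescence from STAT3-driven luciferase reporter · Evaluation – percent of IL-6-only median luminescence · Benchmarks – IL-6-only high control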
STAT1 blocker = reduces IFN-gamma driven STAT1 reporter signal. NIH 3T3 STAT1-luciferase reporter, luminescence. inhibition, % at 5.5 µM. 200,000 tested, 0.35% active;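 active = inhibition above a set limit, the mean inhibition across all tested compounds plus 3 SD, cut at about 34% in these data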;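 also: 0% = IFN-gamma with DMSO and 100% = IFN-gamma with 300 µM nifuroxazide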
NF-kB neuron act = NF-kB expression increase, human neuronal cells; fold change at 12.5 µM; 190,000 tested, 1.6% active; AID 1239; NF-kB reporter expression; stronger effect = higher value; in the data active = fold change above about 3.3
STAT1 activator = STAT1 signaling activation; NIH 3T3 STAT1-luciferase reporter, IFN-gamma, luminescence; 100% = IFN-gamma alone, no compound; activation (% of control), % at 5.5 µM; 200,000 tested, 2.6% active;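 active = activation above the screen-wide mean activation plus 3 SD, cut at about 130% in these data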;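 also: raw ratio to IFN-gamma control signal so 100% means no change and 0% no light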
Pf gametocyte = kills late stage P. falciparum gametocytes; AID 743093; inhibition, % at 10.9 µM; P. falciparum stage V gametocytes, ATP luminescence, 24 h; 150,000 tested, 0.065% active;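 active = inhibition above the mean plus 3 SD of compounds within the control limits, set per campaign, cut at about 38% in these data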;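 also: 0% = DMSO wells and 100% = medium only without gametocytes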
APP 5'UTR act = activates APP 5'UTR luciferase reporter; SH-SY5Y APP 5'UTR luciferase reporter, luminescence; zero percent = DMSO vehicle wells; activation, % at 2 µM; 190,000 tested, 1% active; AID 1276;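 active = activation above a set limit, based on mean plus 3 SD of controls, cut at about 140% in these data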
An asterisk follows results filed as active; x = no result given.

SMILES	STAT3 activator	STAT1 blocker	NF-kB neuron act	STAT1 activator	Pf gametocyte	APP 5'UTR act
Cc1cc(C)n(C(CC(=O)O)C(=O)O)n1 (stereo not given)	100	-6	1	105	-29	139*
COc1ccccc1OCC#CCNC1CCCCC1C (stereo not given)	101	-11	0.98	109	x	1
O=C(O)CN1C(=O)/C(=C/c2ccc(SCc3ccccc3)o2)SC1=S	108	3	0.92	95	-2	16
Cc1ccc(NC(=O)c2ccc(N3C(=O)C4CC=C(Cl)CC4C3=O)cc2)cc1 (stereo not given)	87	1	0.96	99	5	x
CC(/C=C1\SC(=O)N(CCCC(=O)O)C1=O)=C\c1ccccc1	31	36*	0.28	66	x	-79
CC(=O)Nc1ccc(-c2cc3ccccc3o2)cc1	92	-44	6.5*	141*	18	222*
Cc1cc(C)cc(OCC(=O)OCC(=O)c2ccc3c(c2)NC(=O)CO3)c1	103	-10	3.6*	109	x	x
N#Cc1cccc(-n2nnnc2-c2ccc3c(c2)OCO3)c1	113	-13	3.5*	112	x	28
CN1CCN(CC(=O)Nc2ccccc2[N+](=O)[O-])CC1	104	-5	5.5*	105	-25	10
Nc1c(-c2ccc(Cl)cc2)nnn1-c1ccccc1	99	-35	3	132*	-17	89
CCN(CC)C(=O)c1cn(-c2ccccc2)nc1-c1ccc2c(c1)OCCO2	101	9	1	90	-3	-6
CCOC(=O)C1=C(C)NC(C)=C(C(=O)OCC)C1C(=O)OCC(=O)N(CC)C1CCS(=O)(=O)C1 (stereo not given)	96	4	1.2	95	-5	7
CCn1nc(C)c(/C=N/NC(=O)c2ccoc2C)c1C	96	-43	1.2	140*	-3	110
COc1ccc([C@@H]2[C@@H]3C(=O)N(C(C)(C)C)C(=O)[C@@H]3[C@]3(CC(C)C)C(=O)N(c4cccc(Br)c4)C(=O)N23)cc1	x	x	x	x	13	x
Cc1ccc(Oc2ccc(C(F)(F)F)cc2[N+](=O)[O-])c([N+](=O)[O-])n1	x	x	x	x	18	x
Cc1cc(=O)n2[nH]c(-c3ccccc3)cc2n1	109	-11	1.8	110	x	29
Cc1sc(NC(=O)c2ccc(Cl)s2)c(C(N)=O)c1C	159*	-81	5.3*	167*	x	142*
CCc1ccc(NC(=O)C(=O)NCc2ccccn2)cc1	94	-38	2.1	132*	2	10
CCOC(=O)c1c(C)oc2c1c(C(c1cccnc1)N1CCCCC1)c(O)c1ccccc12 (stereo not given)	131	-1	6.6*	101	19	79
CCC(C)[C@H](NC(=O)NC(C)C)C(=O)O (stereo not given in full)	92	5	1.2	95	4	-1
c1ccc2sc(NCC3CCCO3)nc2c1 (stereo not given)	104	-39	1.2	136*	-17	50
Brc1ccccc1-c1csnn1	98	-3	0.91	102	-14	-12
Cc1ccc(CN2CCN(Cc3cnc(C)[nH]3)CC2CCO)cc1 (stereo not given)	97	3	1.2	98	7	10
Cc1cc(C(=O)CN2CCCCC2)c(C)n1-c1ccc(F)cc1	109	-34	1.2	130*	5	29
O=C(c1ccccc1)c1ccc(N2CCOCC2)c(F)c1	101	-36	3	133*	-1	110
SMILES	STAT3 activator	STAT1 blocker	NF-kB neuron act	STAT1 activator	Pf gametocyte	APP 5'UTR act
C=CCn1c(C)cc(C(=O)CSc2nc3ccccc3c(=O)[nH]2)c1C	81	-37	2	134*	x	34
Cc1ccc(C)c2nc3sc(C(=O)N4CCOCC4)c(N)c3cc12	103	-49	1.9	144*	20	64
CSc1ccccc1NC(=O)C1CCCN(S(C)(=O)=O)C1 (stereo not given)	x	x	x	x	9	x
CN1c2cccc3cccc(c23)N(C)C1(C)C	112	1	4.1*	99	-4	-3
C/C(=N\NC(=O)c1nn(C)cc1Br)c1cccc(NC(=O)C(C)(C)C)c1	103	-2	1.3	102	-7	35
CSc1ccc(CNc2ccccn2)cc1	100	-32	2	129*	-7	41
COc1ccc(NC(=O)Nc2ccc(Br)c(C)c2)cc1	103	-49	1.5	145*	4	61
COc1ccc(N(CC(=O)N2CCN(Cc3ccccc3)CC2)S(C)(=O)=O)cc1Cl	x	x	x	x	-19	x
COc1ccc(C(=O)NCCCCNC(=O)c2ccc(OC)c(OC)c2)cc1OC	x	x	x	x	-17	x
COc1ccc(CNC(=O)c2c(C)oc3c2C(=O)c2ccccc2C3=O)cc1	102	-12	0.34	111	x	-10
O=C(Nc1cccc(F)c1)c1c(F)c(F)c(F)c(F)c1F	95	7	1.2	97	x	x
O=C(N/N=C/c1ccc(Br)s1)c1c[nH]c2ccccc12	114	-43	1.2	138*	-15	64
CCOC(=O)N1CCC(NCCNC(=O)c2cccc(F)c2)CC1	x	x	x	x	6	x
COc1cc2sc(-c3ccc(S(C)(=O)=O)cc3)c(-c3ccc4c(c3)OCO4)c2cc1OC	x	x	x	x	7	x
COc1ccc2nc(NC(=O)c3cc(C)oc3C)sc2c1	83	-42	2.5	139*	x	145*
CC(=O)Nc1ccc(C)c(NS(=O)(=O)c2cccc(C(F)(F)F)c2)c1	x	x	x	x	-31	x
CC1CN(CC(=O)Nc2ccc([N+](=O)[O-])cc2Br)CC(C)O1 (stereo not given)	101	-6	1.1	104	-22	6
CCc1ccc(/C=N\NC(=O)c2ccc(Br)o2)s1	109	-49	2.9	146*	-19	50
CCc1nc2cc3sc(CC)nc3cc2s1	97	-54	2.4	148*	-14	122
Cc1cnc(NC(=O)CCc2ccccc2)s1	x	x	x	x	12	x
C[C@@]12CCC=C[C@H]1[C@H](c1ccc(C(F)(F)F)cc1)N(Cc1ccccc1)C2=O	x	x	x	x	-5	x
COc1ccc(NC(=O)Nc2nnc(C(C)C)s2)cc1	97	-33	2.4	130*	x	69
COc1cc(NC(=O)CSc2nc3ccccc3cc2C)c(C(=O)O)cc1OC	99	1	8.7*	99	x	5
COCCN1C(=O)c2ccccc2C(C(=O)NCCCN2CCCC2)C1c1c[nH]c2ccccc12 (stereo not given)	96	4	0.97	95	2	9
COc1ccc(NC(=S)Nc2ccccn2)cc1	x	x	x	x	-8	x
SMILES	STAT3 activator	STAT1 blocker	NF-kB neuron act	STAT1 activator	Pf gametocyte	APP 5'UTR act
c1ccc(N2CCN(c3cnccn3)CC2)nc1	88	0	1.1	100	17	-6
COc1ccc(-c2cn3c(C)c(C(=O)NCCN4CCOCC4)sc3n2)cc1	132	-1	1	101	10	9
COCCNC(=O)c1ccccc1NC(=O)c1ccccc1SC	99	-2	1	100	-28	23
COc1ccc2cc(-c3cc(C(=O)OCC(=O)Nc4c(C)n(C)n(-c5ccccc5)c4=O)c4ccccc4n3)ccc2c1	61	-10	3.4*	112	-81	81
Cc1cc(C(=O)Nc2ccccc2N2CCCCC2)no1	x	x	x	x	11	x
O=c1c2cc([N+](=O)[O-])ccc2nc(CN2CCN(c3ccccn3)CC2)n1-c1ccccc1F	99	8	1.1	93	2	11
COc1ccc(/C=N/Nc2nncc3ccccc23)c(OC)c1	89	-52	2.6	147*	13	59
